These molecules were tested on E. coli V66 Hfr conjugation, recombinant frequency by colony plating (assay: reduction of Hfr conjugational recombinant frequency – colony formation, V66 E. coli, provider lab, counter-screen for AddAB inhibitor project, late-stage follow-up (AID 623918)).
Summary of the method: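 Test system – E. coli F- recipient by Hfr donor mating · Reagent – Hfr donor, 1:10 donor to recipient · Compound – 5 doses, 0.03–100 µM · Timing – 1 h recipient growth, 30 min mating, 1.5 h compound exposure · Technique – colony counting after differential plating for His+ StrR recombinants, viability on non-selective plates · Controls – DMSO-only culture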

| Structure (SMILES) | IC50 |
| --- | --- |
| CCn1cc(C(=O)O)c(=O)c2cnc(N3CCN(C(=S)Nc4cccc(C(F)(F)F)c4)CC3)nc21 | 100 nM |
| CCn1cc(C(=O)O)c(=O)c2cc(F)c(N3CCN(C(=S)Nc4cccc(C(F)(F)F)c4)CC3)cc21 | < 1000 nM |
| CCn1cc(C(=O)O)c(=O)c2cnc(N3CCN(C(=S)Nc4ccccc4C(F)(F)F)CC3)nc21 | < 1000 nM |
| O=C(NCc1cccnc1)c1ccc([N+](=O)[O-])o1 | < 100 nM |
| C=CCn1c(Sc2ncc([N+](=O)[O-])s2)n[nH]c1=O | < 1000 nM |
| O=C(Nc1ncccn1)c1ccc([N+](=O)[O-])o1 | 30 nM |
| CCn1cc(C(=O)O)c(=O)c2cnc(N3CCNCC3)nc21 | < 100 nM |
